From paper PMC6954317 (Bioorganic chemistry, 2019)
Read-outs that look alike come from different tables or passages of the source.

How the values were obtained:
SphK1 = SphK1 (Homo sapiens, UniProt Q9NYA1); experiment: SphK1 inhibition, fluorometric assay with NBD-sphingosine as substrate; assay type: biochemical
Summary of the method: (§1)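 Recombinant SphK1 or SphK2 at 100 nM in 30 mM Tris-HCl pH 7.4 with 150 mM NaCl, 10% glycerol, 0.05% Triton X-100 and 1% DMSO. Test compounds were dissolved in DMSO and screened at 650 μM; actives were then tested at several concentrations to derive IC50. NBD-sphingosine-1-phosphate formation was read by fluorescence (ex 550 nm, em 584 nm) at 37 °C.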

SphK2 [1] = molecular target: T1, SphK2 (Homo sapiens, UniProt Q9NRA0); conditions: read-out: inhibitory effect reported for K145 on SphK2; cited from earlier work
T1 sequence (Q9NRA0 1-654): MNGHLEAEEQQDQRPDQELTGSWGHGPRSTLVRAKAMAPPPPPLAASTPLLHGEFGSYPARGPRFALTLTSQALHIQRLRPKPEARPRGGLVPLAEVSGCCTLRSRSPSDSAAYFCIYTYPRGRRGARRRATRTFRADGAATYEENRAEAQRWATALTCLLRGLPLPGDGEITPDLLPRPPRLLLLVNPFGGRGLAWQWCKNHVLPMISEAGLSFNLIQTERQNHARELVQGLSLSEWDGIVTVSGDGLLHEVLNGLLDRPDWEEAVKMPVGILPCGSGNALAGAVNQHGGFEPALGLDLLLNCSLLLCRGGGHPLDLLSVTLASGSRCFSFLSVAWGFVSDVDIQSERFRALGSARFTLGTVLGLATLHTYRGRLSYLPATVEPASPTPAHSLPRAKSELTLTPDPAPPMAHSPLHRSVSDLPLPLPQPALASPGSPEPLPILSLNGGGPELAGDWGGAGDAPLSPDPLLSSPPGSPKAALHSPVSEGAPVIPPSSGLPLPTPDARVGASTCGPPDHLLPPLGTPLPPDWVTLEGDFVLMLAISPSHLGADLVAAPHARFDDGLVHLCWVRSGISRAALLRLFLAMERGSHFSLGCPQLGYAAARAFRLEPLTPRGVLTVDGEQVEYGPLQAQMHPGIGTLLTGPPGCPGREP

SphK2 [2] = molecular target: T1, SphK2; experiment: SphK2 inhibition, fluorometric assay with NBD-sphingosine as substrate; assay type: biochemical; conditions: read-out: IC50 for SphK2; 100 nM recombinant SphK2, NBD-sphingosine, 37 °C
Summary of the method: as §1

SphK1, sequence (Q9NYA1 whole entry): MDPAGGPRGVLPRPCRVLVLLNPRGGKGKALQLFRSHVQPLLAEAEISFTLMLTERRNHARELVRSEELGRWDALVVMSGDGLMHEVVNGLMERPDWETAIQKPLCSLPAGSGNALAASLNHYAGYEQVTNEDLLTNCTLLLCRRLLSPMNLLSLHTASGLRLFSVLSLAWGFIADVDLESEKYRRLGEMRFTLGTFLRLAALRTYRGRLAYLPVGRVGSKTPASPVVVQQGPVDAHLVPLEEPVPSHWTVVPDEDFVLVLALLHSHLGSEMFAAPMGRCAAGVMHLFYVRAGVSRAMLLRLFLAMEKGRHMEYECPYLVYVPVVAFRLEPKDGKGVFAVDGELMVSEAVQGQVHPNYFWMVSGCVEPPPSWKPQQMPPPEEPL

Row | IC50 (SphK1) [µM] | Molecule | also measured
1 | 43.9 | Oc1ccc(Nc2nccc(-c3ccc(Cl)cc3)n2)cc1 [4a, 4-((4-(4-chlorophenyl)pyrimidin-2-yl)amino)phenol] | 
2 |  | COc1ccc2[nH]c(=O)c(/C=C/C(=O)c3ccc(Nc4nccc(-c5ccc6ccccc6c5)n4)cc3)cc2c1 [11b, (E)-6-methoxy-3-(3-(4-((4-(naphthalen-2-yl)pyrimidin-2-yl)amino)phenyl)-3-oxoprop-1-en-1-yl)quinolin-2(1H)-one] | selectivity SphK1 versus SphK2 (SphK1; in words): selective inhibitory effect on SphK1
3 |  | CCCCOc1ccc(CCC=C2SC(=O)N(CCN)C2=O)cc1 [K145, 3-(2-amino-ethyl)-5-[3-(4-butoxyl-phenyl)-propylidene]-thiazolidine-2,4-dione] | IC50 (SphK2 [1]): 4.3 µM
4 | 59.1 | COc1cc2cc(CNc3ccc(Nc4nccc(-c5ccc(Cl)cc5)n4)cc3)c(=O)[nH]c2cc1OC [16a, 3-(((4-((4-(4-chlorophenyl)pyrimidin-2-yl)amino)phenyl)amino)methyl)-6,7-dimethoxyquinolin-2(1H)-one] | 
5 |  | 3-((4-(4-chlorophenyl)pyrimidin-2-yl)-1-yl)oxymethyl) quinolin-2(1H)-ones [compound 9] | IC50 (SphK2 [2]): 18.2 µM
6 | 28.2 | COc1ccc2[nH]c(=O)c(/C=C/C(=O)c3ccc(Nc4nccc(-c5ccc(Cl)cc5)n4)cc3)cc2c1 [11a, (E)-3-(3-(4-((4-(4-chlorophenyl)pyrimidin-2-yl)amino)phenyl)-3-oxoprop-1-en-1-yl)-6-methoxyquinolin-2(1H)-one] | 
7 | 15.7 | O=c1[nH]c2cc(O)c(O)cc2cc1CNc1ccc(Nc2nccc(-c3ccc4ccccc4c3)n2)cc1 [19b, 6,7-dihydroxy-3-(((4-((4-(naphthalene-2-yl)pyrimidin-2-yl)amino)phenyl)amino)methyl)quinolin-2(1H)-one] | 
8 | 18.7 | COc1cc2cc(CNc3ccc(Nc4nccc(-c5ccc6ccccc6c5)n4)cc3)c(=O)[nH]c2cc1OC [16b, 6,7-dimethoxy-3-(((4-((4-(naphthalen-2-yl)pyrimidin-2-yl)amino)phenyl)amino)methyl)quinolin −2(1H)-one] | 
